How the values were obtained:
Assay type in all cases: functional
786-0 = experiment: Anticancer activity against human 786-0 cells
Summary of the method: (§1)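 NCI 60-cell human tumour panel (leukemia, lung, colon, CNS, melanoma, ovarian, renal, prostate, breast). A first-stage single-dose screen at 10 µM was run. Compounds giving over 60% growth inhibition in at least eight lines went on to a five-dose response. Effect was plotted against log10 molar concentration per line. GI50 is the concentration giving 50% reduction in net protein increase versus control cells. LC50 is the concentration lethal to 50% of cells.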

COLO 205 = experiment: Anticancer activity against human COLO205 cells; summary of the method: as §1
NCI-H226 = experiment: Anticancer activity against human NCI-H226 cells; summary of the method: as §1
BT-549 = experiment: Anticancer activity against human BT549 cells; summary of the method: as §1
NCI-H460 = experiment: Anticancer activity against human NCI-H460 cells; summary of the method: as §1
ACHN = experiment: Anticancer activity against human ACHN cells; summary of the method: as §1
HCC 2998 = experiment: Anticancer activity against human HCC2998 cells; summary of the method: as §1
SNB-19 = experiment: Anticancer activity against human SNB19 cells; summary of the method: as §1
SW-620 = experiment: Anticancer activity against human SW620 cells
Summary of the method: (§2)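 NCI 60-cell-line panel. A single-dose (10 µM) prescreen was run first. Compounds giving over 60% growth inhibition in at least eight lines then went to five-dose response studies. Dose-response curves of effect versus log10 concentration. GI50 is the molar concentration giving a 50% reduction in net protein increase versus control cells. LC50 is the concentration lethal to 50% of cells.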

A498 = experiment: Anticancer activity against human A498 cells; summary of the method: as §1
[1] = Anticancer activity against human Hs 578T cells; summary of the method: as §1
MDA-MB-468 = experiment: Anticancer activity against human MDA-MB-468 cells; summary of the method: as §1
SK-MEL-2 = experiment: Anticancer activity against human SK-MEL-2 cells; summary of the method: as §1
LOX IMVI = experiment: Anticancer activity against human LOXIMVI cells; summary of the method: as §1
PC-3 = experiment: Anticancer activity against human PC3 cells; summary of the method: as §1
OVCAR-5 = experiment: Anticancer activity against human OVCAR5 cells; summary of the method: as §1
SF-539 = experiment: Anticancer activity against human SF539 cells; summary of the method: as §1
SNB-75 = experiment: Anticancer activity against human SNB75 cells; summary of the method: as §2
T47D = experiment: Anticancer activity against human T47D cells; summary of the method: as §2
SK-OV-3 = experiment: Anticancer activity against human SKOV3 cells; summary of the method: as §1
TK-10 = experiment: Anticancer activity against human TK10 cells; summary of the method: as §2
NCI-H23 = experiment: Anticancer activity against human NCI-H23 cells; summary of the method: as §1
[2] = Anticancer activity against human […] cells; summary of the method: as §1
SF-295 = experiment: Anticancer activity against human SF295 cells; summary of the method: as §1
UACC-257 = experiment: Anticancer activity against human UACC257 cells; summary of the method: as §2
MDA-MB-435 = experiment: Anticancer activity against human MDA-MB-435 cells; summary of the method: as §1
M14 = experiment: Anticancer activity against human M14 cells; summary of the method: as §1
KM12 = experiment: Anticancer activity against human KM12 cells; summary of the method: as §1
MOLT-4 = experiment: Anticancer activity against human MOLT4 cells; summary of the method: as §1
A549 = experiment: Anticancer activity against human A549 cells; summary of the method: as §1
CCRF-CEM = experiment: Anticancer activity against human CCRF-CEM cells; summary of the method: as §1
HT-29 = experiment: Anticancer activity against human HT-29 cells; summary of the method: as §1
HL-60(TB) = experiment: Anticancer activity against human HL-60(TB) cells; summary of the method: as §1
UACC-62 = experiment: Anticancer activity against human UACC62 cells; summary of the method: as §2
Malme-3M = experiment: Anticancer activity against human MALME-3M cells; summary of the method: as §1
EKVX = experiment: Anticancer activity against human EKVX cells; summary of the method: as §1
SN12C = experiment: Anticancer activity against human SN12C cells; summary of the method: as §1
[3] = Anticancer activity against human NCI/ADR cells; conditions: NCI/ADR-RES; summary of the method: as §1
SK-MEL-28 = experiment: Anticancer activity against human SK-MEL-28 cells; summary of the method: as §1
U-251 = experiment: Anticancer activity against human U251 cells; summary of the method: as §2
K562 = experiment: Anticancer activity against human K562 cells; summary of the method: as §1
UO-31 = experiment: Anticancer activity against human UO31 cells; summary of the method: as §2
IGROV-1 = experiment: Anticancer activity against human IGROV1 cells; summary of the method: as §1
OVCAR-4 = experiment: Anticancer activity against human OVCAR4 cells; summary of the method: as §1
HOP-62 = experiment: Anticancer activity against human HOP62 cells; summary of the method: as §1
RXF 393 = experiment: Anticancer activity against human RXF393 cells; summary of the method: as §1
SF-268 = experiment: Anticancer activity against human SF268 cells; summary of the method: as §1
CAKI-1 = experiment: Anticancer activity against human Caki1 cells; summary of the method: as §1
MCF7 = experiment: Anticancer activity against human MCF7 cells; summary of the method: as §1
OVCAR-3 = experiment: Anticancer activity against human OVCAR3 cells; summary of the method: as §1
NCI-H322M = experiment: Anticancer activity against human NCI-H322M cells; summary of the method: as §1
OVCAR-8 = experiment: Anticancer activity against human OVCAR8 cells; summary of the method: as §1
HCT-116 = experiment: Anticancer activity against human HCT116 cells; summary of the method: as §1
SK-MEL-5 = experiment: Anticancer activity against human SK-MEL-5 cells; summary of the method: as §1
MDA-MB-231 = experiment: Anticancer activity against human MDA-MB-231 cells; summary of the method: as §1
[4] = read-out: LC50 (the source's name)

SMILES: COC(=O)c1ccc2c(/C=C3\NC(=O)NC3=O)cn(Cc3ccc(C#N)cc3)c2c1
- GI50 (786-0): 2.36 µM
- CC50 (786-0; [4]): > 100 µM
- GI50 (COLO 205): 3.16 µM
- CC50 (COLO 205; [4]): > 100 µM
- GI50 (NCI-H226): 5.94 µM
- CC50 (NCI-H226; [4]): > 100 µM
- GI50 (BT-549): 1.24 µM
- CC50 (BT-549; [4]): > 100 µM
- GI50 (NCI-H460): 2.91 µM
- CC50 (NCI-H460; [4]): > 100 µM
- GI50 (ACHN): 2.08 µM
- CC50 (ACHN; [4]): > 100 µM
- GI50 (HCC 2998): 2.43 µM
- CC50 (HCC 2998; [4]): 85 µM
- GI50 (SNB-19): 3.77 µM
- CC50 (SNB-19; [4]): > 100 µM
- GI50 (SW-620): 2.27 µM
- CC50 (SW-620; [4]): > 100 µM
- GI50 (A498): 0.55 µM
- CC50 (A498; [4]): > 100 µM
- GI50 [1]: 0.97 µM
- CC50 [1, 4]: > 100 µM
- GI50 (MDA-MB-468): 4.14 µM
- CC50 (MDA-MB-468; [4]): > 100 µM
- GI50 (SK-MEL-2): 0.3 µM
- CC50 (SK-MEL-2; [4]): 30.6 µM
- GI50 (LOX IMVI): 1.43 µM
- CC50 (LOX IMVI; [4]): > 100 µM
- GI50 (PC-3): 2.44 µM
- CC50 (PC-3; [4]): > 100 µM
- GI50 (OVCAR-5): 5.51 µM
- CC50 (OVCAR-5; [4]): > 100 µM
- GI50 (SF-539): 2.39 µM
- CC50 (SF-539; [4]): > 100 µM
- GI50 (SNB-75): 4.6 µM
- CC50 (SNB-75; [4]): > 100 µM
- GI50 (T47D): 1.5 µM
- CC50 (T47D; [4]): > 100 µM
- GI50 (SK-OV-3): 0.86 µM
- CC50 (SK-OV-3; [4]): 79.8 µM
- GI50 (TK-10): 3.87 µM
- CC50 (TK-10; [4]): > 100 µM
- GI50 (NCI-H23): 4.07 µM
- CC50 (NCI-H23; [4]): > 100 µM
- GI50 [2]: 3.61 µM
- CC50 [2, 4]: > 100 µM
- GI50 (SF-295): 3.09 µM
- CC50 (SF-295; [4]): > 100 µM
- GI50 (UACC-257): 4.2 µM
- CC50 (UACC-257; [4]): > 100 µM
- GI50 (MDA-MB-435): 2.76 µM
- CC50 (MDA-MB-435; [4]): > 100 µM
- GI50 (M14): 1.43 µM
- CC50 (M14; [4]): > 100 µM
- GI50 (KM12): 3.73 µM
- CC50 (KM12; [4]): > 100 µM
- GI50 (MOLT-4): 1.38 µM
- CC50 (MOLT-4; [4]): > 100 µM
- GI50 (A549): 4.44 µM
- CC50 (A549; [4]): > 100 µM
- GI50 (CCRF-CEM): 3.06 µM
- CC50 (CCRF-CEM; [4]): > 100 µM
- GI50 (HT-29): 5.99 µM
- CC50 (HT-29; [4]): > 100 µM
- GI50 (HL-60(TB)): 2.54 µM
- CC50 (HL-60(TB); [4]): > 100 µM
- GI50 (UACC-62): 1.27 µM
- CC50 (UACC-62; [4]): 51 µM
- GI50 (Malme-3M): 2.01 µM
- CC50 (Malme-3M; [4]): > 100 µM
- GI50 (EKVX): 4.22 µM
- CC50 (EKVX; [4]): > 100 µM
- GI50 (SN12C): 2.8 µM
- CC50 (SN12C; [4]): > 100 µM
- GI50 [3]: > 100 µM
- CC50 [3, 4]: > 100 µM
- GI50 (SK-MEL-28): 3.79 µM
- CC50 (SK-MEL-28; [4]): > 100 µM
- GI50 (U-251): 2.03 µM
- CC50 (U-251; [4]): 59.1 µM
- GI50 (K562): 0.97 µM
- CC50 (K562; [4]): > 100 µM
- GI50 (UO-31): 2.7 µM
- CC50 (UO-31; [4]): > 100 µM
- GI50 (IGROV-1): 0.66 µM
- CC50 (IGROV-1; [4]): > 100 µM
- GI50 (OVCAR-4): 4.13 µM
- CC50 (OVCAR-4; [4]): > 100 µM
- GI50 (HOP-62): 3.58 µM
- CC50 (HOP-62; [4]): 73 µM
- GI50 (RXF 393): 0.58 µM
- CC50 (RXF 393; [4]): > 100 µM
- GI50 (SF-268): 4.22 µM
- CC50 (SF-268; [4]): > 100 µM
- GI50 (CAKI-1): 2.74 µM
- CC50 (CAKI-1; [4]): > 100 µM
- GI50 (MCF7): 3.55 µM
- CC50 (MCF7; [4]): > 100 µM
- GI50 (OVCAR-3): 2.05 µM
- CC50 (OVCAR-3; [4]): > 100 µM
- GI50 (NCI-H322M): 0.72 µM
- CC50 (NCI-H322M; [4]): > 100 µM
- GI50 (OVCAR-8): 3.75 µM
- CC50 (OVCAR-8; [4]): > 100 µM
- GI50 (HCT-116): 1.21 µM
- CC50 (HCT-116; [4]): > 100 µM
- GI50 (SK-MEL-5): 3.25 µM
- CC50 (SK-MEL-5; [4]): > 100 µM
- GI50 (MDA-MB-231): 3.32 µM
- CC50 (MDA-MB-231; [4]): > 100 µM
